Data taken from ChEMBL document CHEMBL1155976, “Synthesis and preliminary pharmacological evaluation of imidazo[2,1-f]purine-2,4-dione derivatives” (Eur J Med Chem, 2009).
One block for each molecule: values may come before it. Activity calls are given as the source filed them. The rule behind the calls is not given here.

How the values were obtained:
[1] = test system: Mus musculus; assay: Agonist activity at 5HT1A receptor in ip dosed Swiss albino mouse assessed as decrease in rectal temperature; assay type: functional, organism-based
In short: (§1)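 Male Albino Swiss mice (24–28 g), free food and water, room at 20 ± 1 °C; test agent suspended in 1% aqueous Tween 80, given ip at 10 ml/kg. Rectal temperature read with a thermometer at 30, 60, 90 and 120 min after dosing. Result expressed as Δt from basal temperature taken at the start; six to ten animals per group, each used once.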

[2] = test system: Mus musculus; assay: Agonist activity at 5HT1A receptor in Swiss albino mouse assessed as decrease in rectal temperature at 5 mg/kg, ip after 90 mins; assay type: functional, organism-based; parameters: dose 5 mg/kg; in short: as §1
[3] = test system: Mus musculus; assay: Agonist activity at 5HT1A receptor in Swiss albino mouse assessed as decrease in rectal temperature at 10 mg/kg, ip after 60 mins; assay type: functional, organism-based; parameters: dose 10 mg/kg; in short: as §1
[4] = test system: Mus musculus; assay: Agonist activity at 5HT1A receptor in Swiss albino mouse assessed as decrease in rectal temperature at 5 mg/kg, ip after 60 mins; assay type: functional, organism-based; parameters: dose 5 mg/kg; in short: as §1
[5] = test system: Mus musculus; assay: Agonist activity at 5HT1A receptor in Swiss albino mouse assessed as decrease in rectal temperature at 10 mg/kg, ip after 30 mins; assay type: functional, organism-based; parameters: dose 10 mg/kg; in short: as §1
[6] = target: D(2) dopamine receptor (Rattus norvegicus, UniProt P61169); assay: Displacement of [3H]spiperone from dopamine D2 receptor in rat striatum membrane after 30 mins by liquid scintillation counting; assay type: cell membranes
Chain of D(2) dopamine receptor (P61169 whole entry): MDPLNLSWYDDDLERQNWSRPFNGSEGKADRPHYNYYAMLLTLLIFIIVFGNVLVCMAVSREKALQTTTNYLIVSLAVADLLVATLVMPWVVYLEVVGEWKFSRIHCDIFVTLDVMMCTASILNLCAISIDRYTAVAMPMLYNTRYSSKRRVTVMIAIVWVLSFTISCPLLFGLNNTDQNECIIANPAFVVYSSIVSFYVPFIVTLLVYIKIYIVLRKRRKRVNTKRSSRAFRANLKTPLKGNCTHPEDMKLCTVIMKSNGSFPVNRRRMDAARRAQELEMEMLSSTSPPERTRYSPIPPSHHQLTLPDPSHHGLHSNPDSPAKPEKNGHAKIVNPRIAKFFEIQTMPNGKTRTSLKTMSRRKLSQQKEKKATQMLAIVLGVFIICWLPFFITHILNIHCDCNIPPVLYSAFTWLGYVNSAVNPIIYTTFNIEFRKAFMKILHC
In short: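 Rat striatum homogenised in 50 mM potassium phosphate pH 7.4 and spun twice at 20000 × g. Membranes (3 mg wet weight) incubated with 1 nM [3H]-spiperone and test agent in 0.5 ml for 30 min at 37 °C. Nonspecific binding with (+)butaclamol. GF/B filtration, two washes with ice-cold buffer, scintillation counting; Ki from ≥3 experiments, 10 concentrations in triplicate.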

[7] = test system: Mus musculus; assay: Agonist activity at 5HT1A receptor in Swiss albino mouse assessed as decrease in rectal temperature at 5 mg/kg, ip after 30 mins; assay type: functional, organism-based; parameters: dose 5 mg/kg; in short: as §1
[8] = target: 5-hydroxytryptamine receptor 2A (Rattus norvegicus, UniProt P14842); assay: Displacement of [3H]ketanserin from 5HT2A receptor in rat cerebral cortex after 20 mins by liquid scintillation counting; assay type: tissue-based
Chain of 5-hydroxytryptamine receptor 2A (P14842 whole entry): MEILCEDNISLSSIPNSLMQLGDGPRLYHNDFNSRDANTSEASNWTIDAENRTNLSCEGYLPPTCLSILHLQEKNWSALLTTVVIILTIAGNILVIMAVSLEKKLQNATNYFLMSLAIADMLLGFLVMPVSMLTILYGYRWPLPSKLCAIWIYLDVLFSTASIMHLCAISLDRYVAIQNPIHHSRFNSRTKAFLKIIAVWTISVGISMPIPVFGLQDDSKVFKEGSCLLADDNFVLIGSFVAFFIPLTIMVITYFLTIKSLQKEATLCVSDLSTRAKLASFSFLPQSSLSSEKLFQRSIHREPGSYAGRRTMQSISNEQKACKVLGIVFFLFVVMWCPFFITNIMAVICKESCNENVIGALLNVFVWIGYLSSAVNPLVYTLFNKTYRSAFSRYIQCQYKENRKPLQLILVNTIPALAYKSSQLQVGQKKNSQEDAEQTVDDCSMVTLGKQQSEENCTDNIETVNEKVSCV
In short: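 Rat cerebral cortex homogenised in 50 mM Tris-HCl pH 7.7, spun at 32000 × g, preincubated 10 min at 37 °C, resuspended in 50 volumes. Incubated with 0.6 nM [3H]-ketanserin and test agent (10^-10 to 10^-4 M) at 37 °C for 20 min; mianserin as displacer. GF/B filtration, scintillation counting; Ki from ≥3 experiments, 10 concentrations in triplicate.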

[9] = target: T1, 5-hydroxytryptamine receptor 1A (Rattus norvegicus, UniProt P19327); assay: Displacement of [3H]8-OH-DPAT from 5HT1A receptor in rat cerebral cortex after 15 mins by liquid scintillation counting; assay type: tissue-based
T1 sequence (P19327 whole entry): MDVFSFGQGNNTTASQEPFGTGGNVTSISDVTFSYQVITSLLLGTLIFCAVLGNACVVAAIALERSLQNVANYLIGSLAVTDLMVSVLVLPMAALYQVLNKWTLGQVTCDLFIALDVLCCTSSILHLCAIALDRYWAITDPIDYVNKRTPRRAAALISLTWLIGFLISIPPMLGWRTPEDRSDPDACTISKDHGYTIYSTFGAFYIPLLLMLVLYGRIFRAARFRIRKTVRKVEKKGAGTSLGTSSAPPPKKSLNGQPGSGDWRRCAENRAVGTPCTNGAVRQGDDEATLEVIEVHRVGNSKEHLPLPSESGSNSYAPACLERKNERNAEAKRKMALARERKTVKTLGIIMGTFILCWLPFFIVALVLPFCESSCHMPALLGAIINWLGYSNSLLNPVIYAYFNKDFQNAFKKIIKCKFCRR

[10] = test system: Mus musculus; assay: Agonist activity at 5HT1A receptor in Swiss albino mouse assessed as decrease in rectal temperature at 10 mg/kg, ip after 90 mins; assay type: functional, organism-based; parameters: dose 10 mg/kg; in short: as §1
[11] = test system: Mus musculus; assay: Agonist activity at 5HT1A receptor in Swiss albino mouse assessed as decrease in rectal temperature at 5 mg/kg, ip after 120 mins; assay type: functional, organism-based; parameters: dose 5 mg/kg; in short: as §1
[12] = test system: Mus musculus; assay: Agonist activity at 5HT1A receptor in Swiss albino mouse assessed as decrease in rectal temperature at 10 mg/kg, ip after 120 mins; assay type: functional, organism-based; parameters: dose 10 mg/kg; in short: as §1
[13] = test system: Mus musculus; assay: Agonist activity at 5HT1A receptor in Swiss albino mouse assessed as decrease in rectal temperature at 10 mg/kg, ip after 30 mins in presence of WAY 100635 administered 15 mins before drug challenge; assay type: functional, organism-based; parameters: dose 10 mg/kg
In short: (§2)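 Male Albino Swiss mice (24–28 g). WAY 100635 (0.1 mg/kg, sc, in distilled water) given 15 min before test agent (ip, suspended in 1% Tween 80, 10 ml/kg). Rectal temperature recorded 30 and 60 min after test agent injection. Expressed as Δt versus basal temperature at the start of the experiment.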

[14] = test system: Mus musculus; assay: Agonist activity at 5HT1A receptor in Swiss albino mouse assessed as decrease in rectal temperature at 10 mg/kg, ip after 60 mins in presence of WAY 100635 administered 15 mins before drug challenge; assay type: functional, organism-based; parameters: dose 10 mg/kg; in short: as §2
[15] = test system: Rattus norvegicus; assay: Behavioral activity in Wistar rat assessed as induction of lower lip retraction at 10 to 20 mg/kg, ip; assay type: functional, organism-based
In short: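 Male Wistar rats (290–310 g); agent ip in 1% Tween 80 at 2 ml/kg. Rats housed singly in cages and scored 15, 30 and 45 min after dosing: 0 = lower incisors not visible, 0.5 = partly, 1 = fully visible. Maximum total score 3 per rat.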

[16] = test system: Rattus norvegicus; assay: Behavioral activity in Wistar rat assessed as reduction of 8-OH-DPAT-induced lower lip retraction at 10 to 20 mg/kg, ip administered 45 mins before 8-OH-DPAT challenge; assay type: functional, organism-based
[17] = test system: Rattus norvegicus; assay: Behavioral activity in Wistar rat assessed as reduction of 8-OH-DPAT-induced lower lip retraction at 10 to 20 mg/kg, ip administered 45 mins before 8-OH-DPAT challenge

Activity [1]: Dose-dependent effect
Ki [6]: 345 nM
Ki [8]: > 1000 nM
Ki [9]: 16.8 nM
Structure (SMILES): COc1ccccc1N1CCN(CCCn2c(C)cn3c4c(=O)n(C)c(=O)n(C)c4nc23)CC1
deltaT [2]: -0.3 °C
deltaT [3]: -0.5 °C
deltaT [4]: -0.4 °C
deltaT [5]: -0.9 °C
deltaT [7]: -0.4 °C
deltaT [10]: -0.6 °C
deltaT [11]: -0.1 °C
deltaT [12]: -0.2 °C
deltaT [13]: -1 °C
deltaT [14]: -0.9 °C
Activity [15]: inactive
Activity [16]: inactive

Structure (SMILES): Cn1c(=O)c2c(nc3n(CCCN4CCN(c5cccc(Cl)c5)CC4)c(-c4ccccc4)cn23)n(C)c1=O
Ki [8]: > 1000 nM

Structure (SMILES): Cn1c(=O)c2c(nc3n2CC(C(=O)NCCN2CCN(c4ccccc4)CC2)N3)n(C)c1=O (stereo not given)
Ki [9]: > 1000 nM

Ki [8]: 486 nM
Ki [9]: 2.8 nM
Structure (SMILES): COc1ccccc1N1CCN(CCCN2CCCn3c2nc2c3c(=O)n(C)c(=O)n2C)CC1

Activity [1]: Dose-dependent effect
Ki [6]: 767 nM
Ki [8]: 403 nM
Ki [9]: 17.1 nM
Structure (SMILES): Cc1cn2c3c(=O)n(C)c(=O)n(C)c3nc2n1CCCN1CCN(c2cccc(Cl)c2)CC1
deltaT [2]: -0.5 °C
deltaT [3]: -0.7 °C
deltaT [4]: -0.4 °C
deltaT [5]: -1 °C
deltaT [7]: -0.5 °C
deltaT [10]: -0.8 °C
deltaT [11]: -0.1 °C
deltaT [12]: -0.1 °C
deltaT [13]: -0.9 °C
deltaT [14]: -0.5 °C
Activity [15]: inactive

Structure (SMILES): COc1ccccc1N1CCN(CCN(C(=O)C2CCCCC2)c2ccccn2)CC1
Activity [17]: Active

Ki [6]: > 1000 nM
Ki [8]: 813 nM
Ki [9]: 96.5 nM
Structure (SMILES): Cn1c(=O)c2c(nc3n(CCCN4CCN(c5ccccc5)CC4)c(-c4ccccc4)cn23)n(C)c1=O

Structure (SMILES): COc1ccccc1N1CCN(CCNC(=O)C2Cn3c(nc4c3c(=O)n(C)c(=O)n4C)N2)CC1 (stereo not given)
Ki [9]: > 1000 nM
